Like-named read-outs stand apart in the source and are kept apart here. One block for each compound: values may come before it.
Columns and labels:
[1] = cited from earlier work
[2] = Phase I safety and tolerability, adverse events; assay type: in vivo, human
Procedure, shortened: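 The trial was a randomised, double-blind, placebo-controlled phase I study with eight cohorts of 10 healthy subjects each, randomised 8:2 to test compound or saline. Single IV doses were given alone and then about 3 h after edoxaban 60 mg orally. Safety was assessed in everyone dosed at least once: adverse events, vital signs, pulse oximetry, ECGs, clinical laboratory tests, fecal occult blood and concomitant medications. Treatment-emergent events were those starting on or after dosing.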

[3] = test system: clot fibrin; assay type: in vivo, human
[4] = test system: hepatic cytochrome enzymes or membrane transporters; conditions: cited from earlier work
[5] = test system: edoxaban-induced anticoagulation; assay: Thromboelastography reaction time; assay type: in vivo, human; conditions: within cohorts and across escalating dose cohorts
Procedure, shortened: (§1)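 Whole blood was tested serially by point-of-care prothrombin time and by thromboelastography reaction time. Subjects were healthy volunteers in escalating-dose cohorts of 8 active and 2 placebo. They received single slow IV test compound or saline about 3 h after a single 60 mg oral dose of edoxaban.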

[6] = test system: plasma proteins; conditions: cited from earlier work
[7] = test system: edoxaban-induced anticoagulation; assay: Whole blood point-of-care prothrombin time; assay type: in vivo, human; conditions: within cohorts and across escalating dose cohorts
Procedure, shortened: as §1

[8] = test system: edoxaban-induced anticoagulation; assay: Whole blood clotting time; assay type: in vivo, human
Procedure, shortened: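 Native whole blood was tested in glass tubes with no activator or anticoagulant, three tubes of 0.5 ml each. Clotting time was read by tilt-tube visual inspection. Testing began in Period 2 of the 50 mg cohort and continued in all later cohorts, and the 25 mg cohort was repeated with it. IV test compound or saline was given about 3 h after edoxaban 60 mg orally, with follow-up to 24 h. Groups were compared by ANOVA with Tukey HSD, p<0.05.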

[9] = Pharmacokinetics of ciraparantag and metabolite BAP in serum/plasma and urine; assay type: in vivo, human; conditions: for dose proportionality of pharmacokinetics: based on Cmax and t½, 5-300 mg
Procedure, shortened: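 Healthy non-smoking adults aged 18–65 received single escalating doses of test compound from 5 to 300 mg. Each dose was a sterile aqueous solution given by slow IV injection into an indwelling catheter, alone and, after at least four days' washout, about 3 h after oral edoxaban 60 mg. Parent compound and its piperazine metabolite were measured in serum/plasma and in urine pooled over the first 24 h.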

[10] = test system: anticoagulant-induced bleeding; conditions: pre-clinical animal models of anticoagulant-induced bleeding; cited from earlier work
[11] = ciraparantag arm N=66, number (% of subjects)
[12] = single IV dose 100 to 300 mg following edoxaban 60 mg

Structure (SMILES): N=C(N)NCCC[C@H](N)C(=O)NCCCN1CCN(CCCNC(=O)[C@@H](N)CCCNC(=N)N)CC1 [ciraparantag]
binding to a selected spectrum of cardiovascular and antiepileptic drugs [1]: no binding | binding to anticoagulants ([1]; non-covalent hydrogen bonding and charge-charge interactions): binds similarly to the new oral Xa inhibitors, edoxaban, rivaroxaban and apixaban, and to the oral thrombin inhibitor, dabigatran, but not to argatroban or warfarin | Number of subjects who died ([2]; ciraparantag arm N=66): 0 | Number of subjects with SAE ([2]; ciraparantag arm N=66): 0 | Number of AEs ([2]; ciraparantag arm N=66, all single IV doses, Periods 1 and 2): 204 | Number of AEs per subject: 0 [2, 11]: 17 (25.8 %) | Number of AEs per subject: 1 [2, 11]: 10 (15.2 %) | Number of AEs per subject: 2–3 [2, 11]: 16 (24.2 %) | Number of AEs per subject: 4–5 [2, 11]: 9 (13.6 %) | Number of AEs per subject: >5 [2, 11]: 14 (21.2 %) | Number of subjects with AE [2, 11]: 49 (74.2 %) | Number of subjects with AE related to Ciraparantag/Placebo [2, 11]: 36 (54.5 %) | Number of subjects with AE related to edoxaban [2, 11]: 5 (7.6 %) | Number of subjects with AE related to study drug [2, 11]: 38 (57.6 %) | Number of subjects with TEAE [2, 11]: 49 (74.2 %) | Changes in blood counts, blood chemistries (electrolytes, bilirubin, hepatic enzymes) or electrocardiograms ([2]; healthy subjects, single IV doses 5-300 mg): no significant changes | mean fibrin diameter ([3]; 25 mg ciraparantag after edoxaban 60 mg, partial reversal): ~200 nm | mean fibrin diameter ([3]; 100 mg ciraparantag after edoxaban 60 mg, full reversal): ~250 nm | mean fibrin diameter ([3]; 300 mg ciraparantag after edoxaban 60 mg, full reversal): ~250 nm | time to restoration of fibrin strands to baseline levels ([3]; single i.v. dose of 100 mg ciraparantag after edoxaban): ≤ 30 min | interaction with hepatic cytochrome enzymes or membrane transporters [4]: does not interact substantially | change in mean TEG-R [5]: no change over time | binding to plasma proteins [6]: no significant binding | change in mean PoC-PT [7]: no change over time | reversal of edoxaban-induced anticoagulation (WBCT) within 10 min ([8]; 50 mg ciraparantag IV after edoxaban 60 mg): Significant reversal | reversal of edoxaban-induced anticoagulation (WBCT) ([8]; 100–300 mg ciraparantag IV (Cohorts 5 to 7) after edoxaban 60 mg): essentially full reversal | effect on WBCT ([8]; ciraparantag in the absence of edoxaban): no effect | duration of reversal of anticoagulation [8, 12]: at least 24 hours | time to full reversal of anticoagulation [8, 12]: ≤ 10 min | anticoagulation above baseline ([8]; within 30 min of injection, after therapeutic dose of edoxaban): less than 10% | dose proportionality of pharmacokinetics [9]: dose-proportional pharmacokinetics | main elimination route ([9]; healthy subjects): Renal excretion of ciraparantag metabolite | half-life ([9]; human, serum, iv, 5 mg): ~12 min | Cmax ([9]; human, serum, iv, 300 mg): ~10600 ng/mL | blood loss [10]: reduces blood loss to baseline levels

dose proportionality of pharmacokinetics [9]: dose-proportional pharmacokinetics
Structure (SMILES): NCCCN1CCN(CCCN)CC1 [BAP, 1,4-bis(3-aminopropyl)-piperazine]

Structure (SMILES): CN1CCc2nc(C(=O)N[C@@H]3C[C@@H](C(=O)N(C)C)CC[C@@H]3NC(=O)C(=O)Nc3ccc(Cl)cn3)sc2C1 [edoxaban, reference compound]
mean fibrin diameter ([3]; edoxaban anticoagulation without reversal, native state ∼250 nm): ~125 nm | effect on WBCT ([8]; edoxaban 60 mg oral): significant elevation

From PMC6260118 (Thrombosis and Haemostasis, 2017)
